The values that follow come from ChEMBL document CHEMBL1128454, “Cyclization-activated prodrugs: N-(substituted 2-hydroxyphenyl and 2-hydroxypropyl)carbamates based on ring-opened derivatives of active benzoxazolones and oxazolidinones as mutual prodrugs of acetaminophen” (J Med Chem, 1995).

Data set [1] in a line: Compound was evaluated for its hydrolysis half life obtained from the relation Kobs was measured in a pH 7.4 phosphate buffer at 37 degree C (micro = 0.5 M ). Type of data set: ADME. To be noted: for half-life: phosphate buffer. The method, boiled down:
(§1)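 Prodrug hydrolysed in pH 7.40 phosphate buffer at 37 °C (some runs at 25 °C) and monitored by UV spectrophotometry until product formation, about 10 half-lives. First-order kobsd from ln(OD) vs time, with pH checked before and after. Half-life taken as 0.693/kobsd.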

Data set [2] in a line: Compound was evaluated for pKa. Type of data set: physicochemical. The method, boiled down:
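Apparent kinetic pKa obtained by fitting the pH-rate profile (log kobsd vs pH, UV-monitored hydrolysis in NaOH and carbonate, borax, Tris or phosphate buffers) to a rate law combining the pH-independent constant with the acid dissociation constant of the prodrug hydroxyl.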

Data set [3] can be described thus: Compound was evaluated for its rate constant (Kp) which are average values of Kobs measured in the pH range 10-11 at 25 degree C (micro = 0.5 M ). Type of data set: ADME. In outline: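 Spectrophotometric hydrolysis in aqueous NaOH or carbonate/borax buffers, 25 °C, ionic strength 0.5 M. kp is the average of kobsd values measured over pH 10-11 (the pH-independent plateau). kobsd came from first-order ln(OD) vs time plots. Error in each rate constant about ±3%.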

The nature of data set [4]: its hydrolysis half life in rat plasma (pH 7.4). Type of data set: ADME, organism-based. In outline:
(§2)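 Prodrug in acetonitrile or dioxane added to 0.05 M phosphate buffer pH 7.40 containing 80% human or rat plasma, about 0.04 mg/mL initial, at 37 or 25 °C. Aliquots quenched and deproteinized with 0.05 M methanolic HCl, centrifuged, then analysed by reversed-phase HPLC with diode-array detection. First-order constants from ln plots of drug or prodrug concentration vs time.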

The nature of data set [5]: its hydrolysis half life in human plasma (pH 7.4). Type of data set: ADME, organism-based. The method, boiled down: as §2
A short description of data set [6]: its hydrolysis half life in phosphate buffer (pH 7.4). Type of data set: ADME. In outline: as §1
Data set [7] is described as follows: its bimolecular rate constant (KOH) at 25 degree C (m = 0.5). Type of data set: ADME. The method, boiled down: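 Hydrolysis followed by UV spectrophotometry in aqueous NaOH or buffer (carbonate, borax, Tris, phosphate) at 25 °C, ionic strength 0.5 M. Second-order constant kOH taken from the linear plot of kobsd vs [OH-] over the pH-dependent region. kobsd came from ln(OD) vs time plots. pH in the cell was read before and after reaction.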

A word on the pKa: it is the pH at which an ionisable group is half protonated. The low end stands for a stronger acid or weaker base, the high end for a weaker acid or stronger base.

For the compound `COc1ccc(OC(=O)Nc2cc(Cl)ccc2O)cc1`, the half-life in data set [1] came to 0.37 min. The same compound yielded a pKa in data set [2] of 10.2. The Kp in data set [3] came out at 0.0976 s⁻¹.

Turning to `O=C(Nc1cc(Cl)ccc1O)OCC(Cl)(Cl)Cl`, the figures for the half-life in data set [1], in data set [4] (read-out: T1/2) and in data set [5] (read-out: T1/2) were 276000 min, 7.5 min and 10.1 min, respectively. In data set [2], this compound returned a pKa of 12.7. Further, in data set [3], the Kp was determined as 1.14 s⁻¹.

`CC(=O)Nc1ccc(OC(=O)NCC(O)COc2cc(C)cc(C)c2)cc1` (configuration not stated): the half-life in data set [4] (read-out: T1/2) turned out to be 62 min; in data set [6], 416 min; in data set [5] (read-out: T1/2) it was 45 min.

The compound `O=C(Nc1cc(Cl)ccc1O)Oc1cccc(C(F)(F)F)c1` displayed a half-life in data set [1] of 0.0518 min. Besides, the pKa in data set [2] stood at 8.97. Also, the Kp in data set [3] turned out to be 0.7 s⁻¹.

Compound `CC#CCOC(=O)Nc1cc(Cl)ccc1O` gave a pKa in data set [2] of 14.2. In data set [3], this compound registered a Kp of 5.93e-06 s⁻¹.

For `C#CCOC(=O)Nc1cc(Cl)ccc1O`, in data set [1] (buffer), the T1/2 came to 108 min. The pKa in data set [2] came to 13.6. In addition, in data set [3], the Kp worked out at 0.00025 s⁻¹.

Compound `CNC(=O)Oc1ccc(NC(C)=O)cc1` returned a KOH in data set [7] of 11.5 M⁻¹ s⁻¹.

Consider `CC(=O)Nc1ccc(OC(=O)Nc2cc(C(=O)c3ccccc3)ccc2O)cc1`, for which the half-life in data set [1] worked out at 0.233 min; in data set [4] (read-out: T1/2), 2.9 min; in data set [6] it was 0.233 min; in data set [5] (read-out: T1/2) it was 10.2 min. In addition, the pKa in data set [2] is 9.49. The Kp in data set [3] is 0.0221 s⁻¹.

In data set [1], `O=C(Nc1cc(Cl)ccc1O)Oc1ccccc1` gave a half-life of 0.2 min. This compound also returned a pKa in data set [2] of 10. Moreover, the Kp in data set [3] amounted to 0.169 s⁻¹.

Turning to `CC(C)(C)OC(=O)Nc1ccc(OC(=O)Nc2cc(Cl)ccc2O)cc1`, in data set [1], the half-life is 0.187 min. The pKa in data set [2] worked out at 9.8. The compound also had a Kp in data set [3] of 0.184 s⁻¹.

For the compound `COC(=O)Nc1cc(Cl)ccc1O`, the half-life in data set [1] was 105000 min. In data set [2], this compound returned a pKa of 15.5. Besides, in data set [3], the Kp stood at 1.05e-06 s⁻¹.

For `COc1ccccc1OCC(O)CNC(=O)Oc1ccc(NC(C)=O)cc1` (configuration not stated), the half-life was 58 min in data set [4] (read-out: T1/2), 371 min in data set [6] and 59 min in data set [5] (read-out: T1/2). Besides, in data set [7], the KOH was determined as 10.5 M⁻¹ s⁻¹.

Regarding `CC(=O)Nc1ccc(OC(=O)Nc2ccc(C(=O)c3ccccc3)cc2O)cc1`, the half-life is 0.0965 min in data set [1], 0.233 min in data set [4], 0.097 min in data set [6] and 1 min in data set [5]. This compound also displayed a pKa in data set [2] of 9.49. In data set [3], the Kp came out at 0.119 s⁻¹.

Take `COc1ccccc1OCC(CNC(=O)Oc1ccc(NC(C)=O)cc1)OC` (configuration not stated): the half-life in data set [4] (read-out: T1/2) was found to be 153 min; in data set [6], 502 min; in data set [5] (read-out: T1/2), 134 min.

In data set [1], `O=C(Nc1cc(Cl)ccc1O)OCC(F)(F)F` came in with a half-life of 2.58 min. The compound also displayed a pKa in data set [2] of 12.4. The Kp in data set [3] was found to be 0.014 s⁻¹.

The compound `CCOC(=O)Nc1cc(Cl)ccc1O` gave a half-life in data set [1] of 418000 min. Besides, the pKa in data set [2] came to 16. In addition, in data set [3], the Kp worked out at 8.63e-07 s⁻¹.

As to `O=C(Nc1cc(Cl)ccc1O)Oc1cccc(Cl)c1`, the half-life in data set [1] worked out at 0.0634 min. In addition, the pKa in data set [2] came out at 9.02. This compound also gave a Kp in data set [3] of 0.503 s⁻¹.

`O=C(Nc1cc(Cl)ccc1O)OCC(Cl)Cl`: the half-life in data set [1] is 42.5 min; in data set [4] (read-out: T1/2), 53.8 min; in data set [5] (read-out: T1/2), 105 min. In data set [2], this compound registered a pKa of 13.2. In data set [3], this compound displayed a Kp of 0.000806 s⁻¹.

Turning to `O=C(Nc1cc(Cl)ccc1O)OCCCl`, in data set [2], the pKa was 14.3. In data set [3], this compound displayed a Kp of 2.75e-06 s⁻¹.

As to `CC(=O)Nc1ccc(OC(=O)Nc2cc(Cl)ccc2O)cc1`, the half-life in data set [1] was determined as 0.118 min; in data set [4], 0.833 min; in data set [6], 0.118 min; in data set [5], 1.1 min. Moreover, the pKa in data set [2] came to 9.49. The compound also gave a Kp in data set [3] of 0.205 s⁻¹.

As for `COc1ccc(Cl)cc1NC(=O)Oc1ccc(NC(C)=O)cc1`, the KOH in data set [7] is 510 M⁻¹ s⁻¹.

With `CC(=O)Nc1cccc(OC(=O)Nc2cc(Cl)ccc2O)c1`, the half-life in data set [1] came to 0.125 min. Moreover, the pKa in data set [2] was 9.38. In data set [3], this compound came in with a Kp of 0.279 s⁻¹.

On to `Cl.Nc1ccc(OC(=O)Nc2cc(Cl)ccc2O)cc1`, for which the half-life in data set [1] came to 0.383 min. This compound had a pKa in data set [2] of 10.4. Moreover, the Kp in data set [3] came to 0.0806 s⁻¹.
